Results on eleven molecules are retold here after ChEMBL document CHEMBL4359814, “A Potent Isoprenylcysteine Carboxylmethyltransferase (ICMT) Inhibitor Improves Survival in Ras-Driven Acute Myeloid Leukemia” (J Med Chem, 2019).

By inhibition is commonly meant the relative decrease from the control value, in per cent. By Kd is commonly meant the concentration at which binding is half-saturated.

Data set [1] addresses Protein-S-isoprenylcysteine O-methyltransferase (Homo sapiens) (UniProt O60725). Kind of data set: Inhibition of recombinant human ICMT expressed in Sf9 insect cell membranes at 50 uM using biotin-farnesyl-L-cysteine as substrate preincubated for 15 mins followed by substrate addition and measured after 30 mins by scintillation counting analysis relative to control.
Data set [2] is described as follows: Permeability of the compound. The data set is classed as ADME. In short, it runs like this:
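Parallel artificial membrane assay, expressed as percentage of compound passing through the membrane. Mean±SEM of at least two independent experiments in duplicate.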

The target in the next data set is Albumin (Homo sapiens, UniProt P02768). As to the kind of experiment: Binding affinity to human serum albumin. The data set is classed as ADME. The following applies: for fraction unbound: human, human serum albumin, read-out: PB (converted).
Chain of Albumin (P02768 whole entry, the tested form may be a part): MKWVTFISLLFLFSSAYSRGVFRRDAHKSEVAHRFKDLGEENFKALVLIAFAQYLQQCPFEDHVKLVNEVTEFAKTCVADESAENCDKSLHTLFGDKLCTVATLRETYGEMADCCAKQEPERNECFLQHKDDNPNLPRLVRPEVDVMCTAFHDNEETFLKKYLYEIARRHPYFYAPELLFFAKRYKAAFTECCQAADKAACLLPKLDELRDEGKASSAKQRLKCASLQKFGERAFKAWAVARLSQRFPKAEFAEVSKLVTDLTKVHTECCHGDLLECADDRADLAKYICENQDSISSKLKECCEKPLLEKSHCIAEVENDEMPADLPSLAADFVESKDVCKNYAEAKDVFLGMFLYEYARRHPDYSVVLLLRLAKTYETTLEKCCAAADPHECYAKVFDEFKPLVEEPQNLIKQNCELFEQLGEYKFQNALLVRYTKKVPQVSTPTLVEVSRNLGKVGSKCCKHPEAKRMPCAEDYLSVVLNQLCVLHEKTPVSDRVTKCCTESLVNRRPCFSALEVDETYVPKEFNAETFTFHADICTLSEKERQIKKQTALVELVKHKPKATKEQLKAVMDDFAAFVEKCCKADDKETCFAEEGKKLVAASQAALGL
In data set [3] the target is Tyrosine-protein kinase Fyn (Homo sapiens) (UniProt P06241). Kind of data set: Effect on GFP-fused Fyn (unknown origin) transfected in human AD293 cells assessed as induction of Fyn mislocalization at 5 uM by laser confocal microscopic analysis. The data set is classed as cell-based.
Chain of Tyrosine-protein kinase Fyn (Homo sapiens) (P06241 2-537 limits assumed): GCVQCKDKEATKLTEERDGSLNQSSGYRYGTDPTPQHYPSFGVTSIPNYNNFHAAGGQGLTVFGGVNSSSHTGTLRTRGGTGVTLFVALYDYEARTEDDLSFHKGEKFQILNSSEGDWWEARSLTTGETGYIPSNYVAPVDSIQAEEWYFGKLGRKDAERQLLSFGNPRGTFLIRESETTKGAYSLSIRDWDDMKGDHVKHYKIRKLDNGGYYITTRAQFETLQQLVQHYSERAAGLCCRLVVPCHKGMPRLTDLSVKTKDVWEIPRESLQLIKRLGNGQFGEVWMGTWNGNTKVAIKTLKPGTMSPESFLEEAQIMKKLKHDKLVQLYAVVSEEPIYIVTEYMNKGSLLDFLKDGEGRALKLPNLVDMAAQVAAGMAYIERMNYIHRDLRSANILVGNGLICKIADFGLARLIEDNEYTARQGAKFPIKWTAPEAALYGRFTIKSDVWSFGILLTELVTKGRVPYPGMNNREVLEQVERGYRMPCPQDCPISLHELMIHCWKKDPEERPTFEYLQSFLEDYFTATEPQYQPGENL
A short description of data set [4]: […] at 25 mg/kg, ip measured up to 6 hrs by LC-MS/MS analysis. The data set is classed as ADME, organism-based. The following applies: NSG, mouse, plasma.
Data set [5] in a line: Drug level in NSG mouse plasma at 25 mg/kg, ip measured after 1 hr by LC-MS/MS analysis. The data set is classed as ADME, organism-based. Summed up: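 8-week female mice received a single 25 mg/kg ip dose. Blood was taken by cardiac puncture at set time points (n=3 per point), clotted 30 min at rt and centrifuged. Serum was extracted with cold acetonitrile, filtered, and analysed by LC-MS/MS on a C18 column using positive ESI and MRM transition 423.50 > 289.05.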

The nature of data set [6]: Drug level in NSG mouse plasma xenografted with human HL60 cells at 25 mg/kg, ip administered 5 days a week followed by 2 days interval for 15 days measured 2 hrs post-last dose by LC-MS/MS analysis. The data set is classed as ADME, organism-based.
The target in data set [7] is T1, Protein farnesyltransferase (Homo sapiens) (UniProt P49354+P49356). As to the kind of experiment: Inhibition of FTase in human PC3 cells assessed as reduction in HDJ2 farnesylation at 10 uM measured after 24 hrs by Western blot analysis. The data set is classed as cell-based. For orientation: A western blot detects proteins with antibodies after separation by electrophoresis.

Another data set concerns the target T2, CAAX prenyl protease 2 (Homo sapiens, UniProt Q9Y256).
T2 sequence (Q9Y256 whole entry): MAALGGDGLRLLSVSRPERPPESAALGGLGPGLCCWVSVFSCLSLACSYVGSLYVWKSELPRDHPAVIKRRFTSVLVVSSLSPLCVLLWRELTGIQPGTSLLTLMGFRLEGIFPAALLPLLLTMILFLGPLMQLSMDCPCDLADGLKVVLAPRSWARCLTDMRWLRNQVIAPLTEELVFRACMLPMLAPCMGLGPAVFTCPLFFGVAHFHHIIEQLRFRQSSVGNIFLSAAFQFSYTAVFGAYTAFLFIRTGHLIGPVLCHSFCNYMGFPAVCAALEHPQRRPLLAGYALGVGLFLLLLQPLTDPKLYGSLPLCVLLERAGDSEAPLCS
Kind of data set: Inhibition of Rce1 in human PC3 cells at 10 uM using KSKTKC(f)VI as substrate measured after 24 hrs by LC-MS/MS analysis. The data set is classed as cell-based. In short, it runs like this: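 PC-3 cells were incubated ±10 μM compound for 24 h and homogenised in 100 mM HEPES pH 7.5, 5 mM MgCl2, 0.5% NP-40. Homogenate, 0.2 mg, was reacted with 250 μM KSKTKC(f)VI for 60 min at 37 °C. Reactions were stopped with ice-cold acetonitrile, and the M+2/2 ion was followed by HPLC-MS/MS.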

Data set [8] concerns the target Protein-S-isoprenylcysteine O-methyltransferase (Homo sapiens) (UniProt O60725). Kind of data set: Inhibition of ICMT in human PC3 cells assessed as induction of mislocalization of endogenous Ras at 5 uM preincubated for 48 hrs followed by compound washout and subsequent compound addition measured after 72 hrs by Hoechst 33258 staining-based confocal microscopic analysis. The data set is classed as cell-based. In short, it runs like this:
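PC3 cells were seeded at 2×10^4 on poly-D-lysine coverslips for 24 h in RPMI with 10% FBS. They were treated with compound or DMSO for 120 h, with medium and compound renewed at 48 h. Cells were fixed in 4% PFA, permeabilised with Triton X-100, and stained with anti-Ras and a fluorescent secondary, with Hoechst for nuclei. Imaging used a 60X confocal objective, and membrane Ras signal was quantified.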

For data set [9], the system named is PC-3. As to the kind of experiment: Induction of autophagy in human PC3 cells assessed as increase in LC3 expression at 25 uM measured after 24 hrs by Western blot analysis. The data set is classed as functional, cell-based.
The test system of data set [10] is PC-3. Kind of data set: Induction of apoptosis in human PC3 cells assessed as increase in cleaved PARP expression at 25 uM measured after 24 hrs by Western blot analysis. The data set is classed as functional, cell-based.
The subject of data set [11] is PC-3. Kind of data set: Induction of apoptosis in human PC3 cells assessed as increase in caspase 3 activity at 25 uM. The data set is classed as functional, cell-based.
The target in data set [12] is Protein-S-isoprenylcysteine O-methyltransferase (Homo sapiens) (UniProt O60725). Kind of data set: Inhibition of ICMT in human AD293 cells transfected GFP-fused H-Ras assessed as induction of H-Ras mislocalization at 5 uM by laser scanning confocal microscopic analysis. The data set is classed as cell-based. Summed up: (§1)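 AD-293 cells were transiently transfected with GFP fusion plasmids of H-Ras, K-Ras4A, K-Ras4B or N-Ras. They were treated overnight with 5 μM compound or DMSO, then imaged live by laser scanning confocal microscopy. Three independent transfections were performed in triplicate.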
Chain of Protein-S-isoprenylcysteine O-methyltransferase (Homo sapiens) (O60725 whole entry, the tested form may be a part): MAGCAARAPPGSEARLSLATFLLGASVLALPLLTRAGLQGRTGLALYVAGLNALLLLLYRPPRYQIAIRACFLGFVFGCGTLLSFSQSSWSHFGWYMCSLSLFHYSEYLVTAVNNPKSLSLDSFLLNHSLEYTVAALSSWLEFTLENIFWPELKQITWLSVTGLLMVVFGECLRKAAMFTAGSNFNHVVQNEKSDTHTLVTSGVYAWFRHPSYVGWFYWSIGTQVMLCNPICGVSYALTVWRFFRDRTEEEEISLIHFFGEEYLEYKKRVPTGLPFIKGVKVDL

Data set [13] shares this target. As to the kind of experiment: Inhibition of ICMT in human AD293 cells transfected GFP-fused N-Ras assessed as induction of N-Ras mislocalization at 5 uM by laser scanning confocal microscopic analysis. The data set is classed as cell-based. In short, it runs like this: as §1
Data set [14] has the same target. As to the kind of experiment: Inhibition of ICMT in human AD293 cells transfected GFP-fused K-Ras4A assessed as induction of K-Ras4A mislocalization at 5 uM by laser scanning confocal microscopic analysis. The data set is classed as cell-based. Summed up: as §1
Data set [15] shares this target. Kind of data set: Inhibition of ICMT in human AD293 cells transfected GFP-fused K-Ras4B assessed as induction of K-Ras4B mislocalization at 5 uM by laser scanning confocal microscopic analysis. The data set is classed as cell-based. In short, it runs like this: as §1
The next data set has as its system MIA PaCa-2. Kind of data set: Induction of apoptosis in human MIAPaCa2 cells assessed as increase in sub-G0/G1 population at 50 uM measured after 24 hrs by propidium iodide staining based flow cytometry. The data set is classed as functional, cell-based. (In flow cytometry, cells or beads pass a laser one at a time.)
The next data set has as its system HuP-T4. Kind of data set: Induction of apoptosis in human HUPT4 cells assessed as increase in sub-G0/G1 population at 50 uM measured after 24 hrs by propidium iodide staining based flow cytometry. The data set is classed as functional, cell-based.
The subject of another data set is PANC-1. Kind of data set: Induction of apoptosis in human PANC1 cells assessed as increase in sub-G0/G1 population at 50 uM measured after 24 hrs by propidium iodide staining based flow cytometry. The data set is classed as functional, cell-based.
The subject of a further data set is PK9. As to the kind of experiment: Induction of apoptosis in human PK9 cells assessed as increase in sub-G0/G1 population at 50 uM measured after 24 hrs by propidium iodide staining based flow cytometry. The data set is classed as functional, cell-based.
In another data set the test system is Capan-2. Kind of data set: Induction of apoptosis in human Capan2 cells assessed as increase in sub-G0/G1 population at 50 uM measured after 24 hrs by propidium iodide staining based flow cytometry. The data set is classed as functional, cell-based.
The species entered for data set [16] is Homo sapiens. As to the kind of experiment: Inhibition of GGTase in human PC3 cells assessed as reduction in Rap1A geranylgeranylation at 10 uM measured after 24 hrs by Western blot analysis. The data set is classed as cell-based.
The species entered for data set [17] is Homo sapiens. As to the kind of experiment: Inhibition of GGTase in human PC3 cells assessed as reduction in Rap1A geranylgeranylation at 1 uM measured after 24 hrs by Western blot analysis. The data set is classed as cell-based.
Data set [18] concerns the target T1, Protein farnesyltransferase (Homo sapiens). The following applies: 1 uM.

Active and inactive are the calls of the source. The calls are words filed in the database; no cut-off is given here.

For the molecule `CCOCCOCCN(CCC(=O)Nc1ccccc1)CCC(=O)Nc1ccccc1`, the inhibition in data set [1] was 15%.
In the case of `CCCCCCCCN(CCS(=O)(=O)N(C)c1ccccc1)CCS(=O)(=O)N(C)c1ccccc1`, the inhibition in [1] is 12%.
On the same count and under the same terms, next, `CCCCCCCCN(CCC(=O)Nc1ccccc1)CCS(=O)(=O)Nc1ccccc1`: 22%.
The molecule `CCCCCCCCN(CCC(=O)Nc1ccccc1)CCC(=O)Nc1ccccc1` returned a permeability in data set [2] of 68%. On Albumin, the Kd amounted to 28 µM and the fraction unbound is 0.046. In addition, the result in data set [3] was inactive. This molecule also showed a concentration at 6 h in data set [4] of 480 nM. For the same molecule, in data set [5], the concentration at 1 h was determined as 1700 nM. In addition, the concentration at 2 h in data set [6] amounted to 736 nM. Besides, the inhibition result in data set [7] was “inactive”. On CAAX prenyl protease 2, the “inhibition (INH)” value is “Not Active”.
Consider `CCCCCCCCn1cc(CC(N)=O)c2cc(-c3cccc(C)c3)ccc21`, for which the inhibition result in [8], in data set [12], in data set [13], in data set [14] and in data set [15] was “Active” throughout. Moreover, the outcome with PC-3 [9], in the data set on PC-3 [10], in the data set on PC-3 [11], in the data set with MIA PaCa-2, in the data set on HuP-T4 and with PANC-1 was Active. Also, the result in the data set with PK9 and in the data set with Capan-2 was Active. Moreover, in [3], the outcome was inactive.
In the case of `CCCCCCCCN(CCC(=O)Nc1ccccc1)CCC(=O)Nc1ccc(F)cc1`, the permeability in [2] worked out at 54%. Moreover, at Albumin, the Kd came out at 7.8 µM and the fraction unbound was 0.013.
As to `COC(=O)[C@H](CC(C)C)NC(=O)c1ccc(NC[C@@H](N)CS)cc1-c1cccc2ccccc12`, the inhibition entry in data set [7] was “inactive”. For the same molecule, the inhibition result in the data set filed under Homo sapiens [16] is “Active”.
In the case of `CCCCCCCCN(CCS(=O)(=O)Nc1ccccc1)CCS(=O)(=O)Nc1ccccc1`, the inhibition in data set [1] amounted to 34%.
On to `NC(=O)N1CCC(CC(=O)N2CCC([C@H]3c4ncc(Br)cc4CCc4cc(Cl)cc(Br)c43)CC2)CC1`, for which the inhibition entry in the data set listed under Homo sapiens [17] was “inactive”. The inhibition result in data set [18] was “Active”.
In turn, `CCCCCCCCN(CCC(=O)Nc1ccccc1)CCC(=O)NC1CCCCC1` came in with a permeability in [2] of 50%. At Albumin, binding was put at a Kd of 3 µM and the fraction unbound was 0.005.
Turning to `CCCCCCCCN(CCC(=O)Nc1ccccc1)CCS(=O)(=O)N(C)c1ccccc1`, the inhibition in [1] amounted to 10%.
